Results collected from several papers.
Observed: cell growth or viability

SMILES	cell line	technique	concentration	time	measurement	value
CCc1ncn(CC(c2c[nH]c3ccc(C)cc23)c2c[nH]c3ccc(C)cc23)c1C(=O)OC	HaCaT	MTS	20 µM	24 h	inhibition	23%
Cc1cc(C)cc(COc2cc3c(cc2OCc2cc(C)cc(C)c2)C2CC(O)(Cc4cn(CCOCCOCCOCCOc5ccc6c(c5)C(=O)N(C5CCC(=O)NC5=O)C6=O)nn4)CC(C)N2CC3)c1 (stereo not drawn)	ASPC1	MTT			IC50	1120 nM
CCCCCCCCCCCCCCCCOP(=O)([O-])OCC[N+](C)(C)C	HaCaT	MTS	20 µM	24 h	inhibition	45.5%
Cc1cc(C)cc(COc2cc3c(cc2OCc2cc(C)cc(C)c2)[C@H]2C[C@](O)(Cc4cn(CC5CC5)nn4)C[C@H](C)N2CC3)c1	ASPC1	MTT			IC50	612 nM
COC(=O)c1c(C)ncn1CC(c1c[nH]c2ccccc12)c1c[nH]c2ccccc12	HaCaT	MTS	20 µM	24 h	inhibition	9.7%
CC(C)C[C@H](NC(=O)[C@H](Cc1ccccc1)NC(=O)c1cnccn1)B(O)O	HEC-1-A	ATP luminescence			IC50	17 nM
C/C=C/C(=O)Nc1ccc(CCn2cc(C[C@@]3(O)C[C@@H]4c5cc(OCc6cc(C)cc(C)c6)c(OCc6cc(C)cc(C)c6)cc5CCN4[C@@H](C)C3)nn2)cc1	ASPC1	MTT			IC50	870 nM
CCCCc1nc(Cl)c(CO)n1Cc1ccc(-c2ccccc2-c2nn[nH]n2)cc1	WI-38	MTT		72 h	EC50	9000 nM
C=CC(=O)N1CCC[C@@H](n2nc(-c3ccc(Oc4ccccc4)cc3)c3c(N)ncnc32)C1	KU812			48 h	GI50	3080 nM
Cc1cc(C)cc(COc2cc3c(cc2OCc2cc(C)cc(C)c2)C2CC(O)(Cc4cn(CCOCCOCCOCCNC(=O)CNc5cccc6c5C(=O)N(C5CCC(=O)NC5=O)C6=O)nn4)CC(C)N2CC3)c1 (stereo not drawn)	ASPC1	MTT			IC50	3210 nM
COc1ccc(-c2ccc(-c3ccc(C(=N)N)nc3)s2)cc1Cl	SNB-19	SRB			GI50	1700 nM
CC(C)=CCC[C@](C)(O)[C@H]1CC[C@]2(C)[C@@H]1[C@H](O)C[C@@H]1[C@@]3(C)CC[C@H](O[C@@H]4O[C@H](CO)[C@@H](O)[C@H](O)[C@H]4O[C@@H]4O[C@H](CO)[C@@H](O)[C@H](O)[C@H]4O)C(C)(C)[C@@H]3CC[C@]12C	NCI-H358	MTT		72 h	IC20	> 100000 nM
Cc1cc(C)cc(COc2cc3c(cc2OCc2cc(C)cc(C)c2)[C@H]2C[C@](O)(Cc4cn(CCOCCOCCOCCNC(=O)[C@@H](CC(C)C)NC(=O)[C@@H](O)[C@H](N)Cc5ccccc5)nn4)C[C@H](C)N2CC3)c1	ASPC1	MTT			IC50	630 nM
Cc1cc(Nc2ncc(Cl)c(Nc3ccccc3S(=O)(=O)C(C)C)n2)c(OC(C)C)cc1C1CCNCC1	KARPAS-299	MTT	0.06173 µg/mL	72 h	inhibition	62.4%
Cc1cn(CC(c2cn(C)c3ccccc23)c2cn(C)c3ccccc23)nn1	HaCaT	MTS	20 µM	24 h	inhibition	9.6%
COc1cc(-c2ccc(-c3ccc(C(=N)N)nc3)s2)cc(OC)c1OC	CAKI-1				GI50	1590 nM
Cc1c(-c2cccc(C(F)(F)F)c2)sc2[nH]c(=O)n([C@H](C)c3cccc4ccccc34)c(=O)c12	HCC827		10 µM		inhibition	> 80%
Cc1cc(C)cc(COc2cc3c(cc2OCc2cc(C)cc(C)c2)C2CC(O)(Cc4cn(CCOCCOCCOCCNC(=O)CNc5ccc6c(c5)C(=O)N(C5CCC(=O)NC5=O)C6=O)nn4)CC(C)N2CC3)c1 (stereo not drawn)	ASPC1	MTT			IC50	> 5000 nM
COC(=O)c1c(C)ncn1CC(c1cn(C)c2ccccc12)c1cn(C)c2ccccc12	HaCaT	MTS	20 µM	24 h	inhibition	12.6%
Cc1cc(C)cc(COc2cc3c(cc2OCc2cc(C)cc(C)c2)C2CC(O)(Cc4cn(CCCCCCNc5ccc6c(c5)C(=O)N(C5CCC(=O)NC5=O)C6=O)nn4)CC(C)N2CC3)c1 (stereo not drawn)	ASPC1	MTT			IC50	1230 nM
COC(C)(C)CCC[C@](C)(O)[C@H]1CC[C@]2(C)[C@@H]1[C@H](O)C[C@@H]1[C@@]3(C)CC[C@H](O)C(C)(C)[C@@H]3CC[C@]12C	NCI-H358	MTT		72 h	IC20	4480 nM
Cc1cc(C)cc(COc2cc3c(cc2OCc2cc(C)cc(C)c2)[C@H]2C[C@](O)(Cc4cn(Cc5cc(C(F)(F)F)cc(C(F)(F)F)c5)nn4)C[C@H](C)N2CC3)c1	ASPC1	MTT			IC50	836 nM
COc1cc(Nc2nccc(-c3cnn4nc(OC)ccc34)n2)cc(C(F)(F)F)c1	HCC1569	ATP luminescence			IC50	> 3000 nM
C[C@@H](Oc1cc(-c2cnn(C3CCNCC3)c2)cnc1N)c1c(Cl)ccc(F)c1Cl	KARPAS-299	MTT	1 µg/mL	72 h	inhibition	85.2%
